From ChEMBL document CHEMBL2417416, “Total synthesis and full histone deacetylase inhibitory profiling of Azumamides A-E as well as β²- epi-Azumamide E and β³-epi-Azumamide E” (J Med Chem, 2013)

Legend:
[1] = target: Histone deacetylase 1 (Homo sapiens, UniProt Q13547); assay: Inhibition of recombinant human HDAC1 enzyme using flurogenic Ac-LeuGlyLys (Ac)-AMC as substrate after 15 to 30 mins
[2] = target: Histone deacetylase 3/NCoR1 (Homo sapiens) (UniProt O15379+O75376); conditions: 50 uM
[3] = target: T1, Protein deacetylase HDAC6 (Homo sapiens) (UniProt Q9UBN7); assay: Inhibition of recombinant human HDAC6 enzyme using flurogenic Ac-LeuGlyLys (Ac)-AMC as substrate at 50 uM after 15 to 30 mins
T1 sequence (whole entry): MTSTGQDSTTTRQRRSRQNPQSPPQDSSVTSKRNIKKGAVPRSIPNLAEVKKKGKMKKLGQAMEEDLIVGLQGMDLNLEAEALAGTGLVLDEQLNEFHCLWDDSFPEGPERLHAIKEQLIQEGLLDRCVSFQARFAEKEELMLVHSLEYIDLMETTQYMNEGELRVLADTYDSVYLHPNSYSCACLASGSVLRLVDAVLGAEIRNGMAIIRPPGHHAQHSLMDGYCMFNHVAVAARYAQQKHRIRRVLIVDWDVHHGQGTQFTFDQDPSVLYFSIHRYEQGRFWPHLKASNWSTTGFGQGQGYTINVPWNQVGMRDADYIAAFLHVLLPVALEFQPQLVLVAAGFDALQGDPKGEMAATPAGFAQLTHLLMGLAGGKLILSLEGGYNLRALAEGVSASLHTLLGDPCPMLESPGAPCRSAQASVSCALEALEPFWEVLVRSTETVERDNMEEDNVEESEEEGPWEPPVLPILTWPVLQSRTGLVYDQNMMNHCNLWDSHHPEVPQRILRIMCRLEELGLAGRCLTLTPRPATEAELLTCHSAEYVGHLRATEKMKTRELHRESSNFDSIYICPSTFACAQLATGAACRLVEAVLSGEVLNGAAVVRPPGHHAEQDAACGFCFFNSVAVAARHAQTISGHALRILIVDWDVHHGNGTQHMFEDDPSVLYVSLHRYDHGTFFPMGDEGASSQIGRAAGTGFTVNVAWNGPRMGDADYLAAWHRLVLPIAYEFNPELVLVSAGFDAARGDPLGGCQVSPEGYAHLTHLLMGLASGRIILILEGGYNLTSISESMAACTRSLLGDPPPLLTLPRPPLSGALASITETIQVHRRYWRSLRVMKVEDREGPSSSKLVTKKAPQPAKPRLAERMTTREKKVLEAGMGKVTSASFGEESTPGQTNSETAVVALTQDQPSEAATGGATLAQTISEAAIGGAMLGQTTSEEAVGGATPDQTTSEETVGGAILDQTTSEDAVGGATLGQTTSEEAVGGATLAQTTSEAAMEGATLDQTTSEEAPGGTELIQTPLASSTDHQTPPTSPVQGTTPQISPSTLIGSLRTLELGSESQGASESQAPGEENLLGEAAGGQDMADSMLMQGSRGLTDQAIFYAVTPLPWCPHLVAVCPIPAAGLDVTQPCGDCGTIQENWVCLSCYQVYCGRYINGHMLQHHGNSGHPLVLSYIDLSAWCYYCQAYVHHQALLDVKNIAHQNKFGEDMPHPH
Summary of the method: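 The single-point screen used HDAC6 at 60 ng/well, 50 μM compound and 80 μM Ac-Leu-Gly-Lys(Ac)-AMC in pH 8.0 Tris buffer with 0.5 mg/mL BSA, incubated 30 min at 37 °C. Trypsin (0.4 mg/mL) was added for 15–30 min at room temperature, and fluorescence was read at 360/460 nm. Each result came from two or more assays run in duplicate.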

[4] = target: T2, Histone deacetylase 8 (Homo sapiens) (UniProt Q9BY41); assay: Inhibition of recombinant human HDAC8 enzyme using Ac-LeuGlyLys (tfa)-AMC as substrate at 50 uM after 15 to 30 mins
T2 sequence (whole entry): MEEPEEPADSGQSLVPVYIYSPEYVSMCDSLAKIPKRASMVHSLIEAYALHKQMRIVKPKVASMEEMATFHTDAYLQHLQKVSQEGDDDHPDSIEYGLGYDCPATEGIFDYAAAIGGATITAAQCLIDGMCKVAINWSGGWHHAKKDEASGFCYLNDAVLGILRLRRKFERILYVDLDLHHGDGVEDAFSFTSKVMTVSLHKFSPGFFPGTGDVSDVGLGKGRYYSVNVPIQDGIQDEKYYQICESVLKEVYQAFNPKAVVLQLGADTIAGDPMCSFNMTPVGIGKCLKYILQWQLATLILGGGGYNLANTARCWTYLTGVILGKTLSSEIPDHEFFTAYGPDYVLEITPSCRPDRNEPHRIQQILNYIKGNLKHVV
Summary of the method: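 HDAC8 (5 ng/well) was incubated 30 min at 37 °C with 50 μM compound and 400 μM trifluoroacetylated substrate Ac-Leu-Gly-Lys(Tfa)-AMC in Tris-HCl pH 8.0 buffer with NaCl, KCl, MgCl2 and BSA. Trypsin (0.4 mg/mL) development ran 15–30 min at room temperature, with a 360/460 nm read-out. There were at least two separate duplicate assays.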

[5] = target: T3, Histone deacetylase 11 (Homo sapiens) (UniProt Q96DB2); assay: Inhibition of recombinant human HDAC11 enzyme using Ac-LeuGlyLys(Ac)-AMC as substrate at 50 uM after 15 to 30 mins
T3 sequence (whole entry): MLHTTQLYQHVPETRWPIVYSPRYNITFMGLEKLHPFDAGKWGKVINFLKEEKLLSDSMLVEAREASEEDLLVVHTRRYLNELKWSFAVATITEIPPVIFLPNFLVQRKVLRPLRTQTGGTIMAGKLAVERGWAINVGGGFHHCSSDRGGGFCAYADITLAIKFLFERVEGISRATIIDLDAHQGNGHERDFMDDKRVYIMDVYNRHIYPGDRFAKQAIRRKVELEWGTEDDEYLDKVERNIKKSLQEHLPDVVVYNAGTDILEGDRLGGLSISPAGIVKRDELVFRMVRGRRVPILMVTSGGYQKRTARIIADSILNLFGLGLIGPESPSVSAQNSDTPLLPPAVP
Summary of the method: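 HDAC11 (500 ng/well) was tested at a single 50 μM peptide concentration with 80 μM Ac-Leu-Gly-Lys(Ac)-AMC in Tris-HCl pH 8.0 buffer containing BSA, for 30 min at 37 °C. Trypsin development (0.4 mg/mL, 15–30 min, room temperature) released AMC, read at ex 360/em 460 nm. […] There were at least two assays in duplicate.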

[6] = target: T4, Polyamine deacetylase HDAC10 (Homo sapiens) (UniProt Q969S8); assay: Inhibition of recombinant human HDAC10 enzyme using tetrapeptide Ac-ArgThr-Lys(Ac)Lys(Ac)-AMC as substrate at 50 uM after 15 to 30 mins
T4 sequence (whole entry): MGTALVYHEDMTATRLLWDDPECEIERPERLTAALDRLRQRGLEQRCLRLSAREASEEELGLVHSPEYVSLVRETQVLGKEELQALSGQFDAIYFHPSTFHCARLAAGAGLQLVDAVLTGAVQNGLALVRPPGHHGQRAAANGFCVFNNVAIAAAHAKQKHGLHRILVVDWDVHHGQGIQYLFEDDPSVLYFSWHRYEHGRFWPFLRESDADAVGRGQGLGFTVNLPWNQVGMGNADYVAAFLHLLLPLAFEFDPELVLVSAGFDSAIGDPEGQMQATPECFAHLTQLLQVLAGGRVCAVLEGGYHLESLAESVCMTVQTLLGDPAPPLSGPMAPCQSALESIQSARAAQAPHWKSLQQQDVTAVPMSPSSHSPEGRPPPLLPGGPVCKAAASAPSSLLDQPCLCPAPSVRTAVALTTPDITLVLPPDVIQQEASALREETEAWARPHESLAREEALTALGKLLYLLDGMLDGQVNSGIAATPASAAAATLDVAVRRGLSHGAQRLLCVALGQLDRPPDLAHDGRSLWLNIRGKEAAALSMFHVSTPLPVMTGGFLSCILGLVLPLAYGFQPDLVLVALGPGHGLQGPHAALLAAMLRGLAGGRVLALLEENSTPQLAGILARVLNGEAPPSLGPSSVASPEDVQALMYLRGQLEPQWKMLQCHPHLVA
Summary of the method: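 Recombinant human HDAC10 (500 ng/well) was screened at 50 μM compound, with 100 μM of the Lys(Ac)-Lys(Ac)-AMC tetrapeptide substrate, in Tris-HCl pH 8.0 buffer with NaCl, KCl, MgCl2 and 0.5 mg/mL BSA. Plates were incubated 30 min at 37 °C, then developed with trypsin (0.4 mg/mL) for 15–30 min at room temperature and read at ex 360/em 460 nm. There were at least two assays in duplicate.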

[7] = target: T5, Histone deacetylase 11 (Homo sapiens, UniProt Q96DB2); assay: Inhibition of recombinant human HDAC11 enzyme using Ac-LeuGlyLys(Ac)-AMC as substrate after 15 to 30 mins
T5 sequence (Q96DB2 whole entry): T3 sequence (whole entry)

[8] = target: Histone deacetylase 2 (Homo sapiens, UniProt Q92769); assay: Inhibition of recombinant human HDAC2 enzyme using flurogenic Ac-LeuGlyLys (Ac)-AMC as substrate after 15 to 30 mins
[9] = target: Histone deacetylase 3/NCoR1 (Homo sapiens, UniProt O15379); assay: Inhibition of GST-tagged recombinant human HDAC3/NcoR1 enzyme using flurogenic Ac-LeuGlyLys (Ac)-AMC as substrate after 15 to 30 mins; format: protein-complex assay
[10] = target: T6, Histone deacetylase 8 (Homo sapiens, UniProt Q9BY41); assay: Inhibition of recombinant human HDAC8 enzyme using Ac-LeuGlyLys (tfa)-AMC as substrate after 15 to 30 mins
T6 sequence (Q9BY41 whole entry): T2 sequence (whole entry)

[11] = target: T7, Polyamine deacetylase HDAC10 (Homo sapiens, UniProt Q969S8); assay: Inhibition of recombinant human HDAC10 enzyme using tetrapeptide Ac-ArgThr-Lys(Ac)Lys(Ac)-AMC as substrate after 15 to 30 mins
T7 sequence (Q969S8 whole entry): T4 sequence (whole entry)

[12] = target: T8, Protein deacetylase HDAC6 (Homo sapiens, UniProt Q9UBN7); assay: Inhibition of recombinant human HDAC6 enzyme using flurogenic Ac-LeuGlyLys (Ac)-AMC as substrate after 15 to 30 mins
T8 sequence (Q9UBN7 whole entry): T1 sequence (whole entry)

Histone deacetylase 2, sequence (Q92769 whole entry): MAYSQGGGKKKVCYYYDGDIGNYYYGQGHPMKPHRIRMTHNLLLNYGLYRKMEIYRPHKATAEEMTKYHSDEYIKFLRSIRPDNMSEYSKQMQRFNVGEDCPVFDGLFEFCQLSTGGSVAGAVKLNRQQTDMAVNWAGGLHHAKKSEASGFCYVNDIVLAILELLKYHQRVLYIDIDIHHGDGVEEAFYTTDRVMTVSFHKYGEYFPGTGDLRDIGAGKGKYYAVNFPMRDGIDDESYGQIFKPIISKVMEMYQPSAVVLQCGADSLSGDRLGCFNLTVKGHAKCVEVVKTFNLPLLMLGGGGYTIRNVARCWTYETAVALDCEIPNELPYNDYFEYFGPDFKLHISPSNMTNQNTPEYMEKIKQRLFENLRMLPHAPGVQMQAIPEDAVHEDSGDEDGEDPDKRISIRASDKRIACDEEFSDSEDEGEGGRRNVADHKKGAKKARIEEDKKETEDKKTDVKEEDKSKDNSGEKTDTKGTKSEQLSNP
Histone deacetylase 3/NCoR1, sequence (O15379 whole entry): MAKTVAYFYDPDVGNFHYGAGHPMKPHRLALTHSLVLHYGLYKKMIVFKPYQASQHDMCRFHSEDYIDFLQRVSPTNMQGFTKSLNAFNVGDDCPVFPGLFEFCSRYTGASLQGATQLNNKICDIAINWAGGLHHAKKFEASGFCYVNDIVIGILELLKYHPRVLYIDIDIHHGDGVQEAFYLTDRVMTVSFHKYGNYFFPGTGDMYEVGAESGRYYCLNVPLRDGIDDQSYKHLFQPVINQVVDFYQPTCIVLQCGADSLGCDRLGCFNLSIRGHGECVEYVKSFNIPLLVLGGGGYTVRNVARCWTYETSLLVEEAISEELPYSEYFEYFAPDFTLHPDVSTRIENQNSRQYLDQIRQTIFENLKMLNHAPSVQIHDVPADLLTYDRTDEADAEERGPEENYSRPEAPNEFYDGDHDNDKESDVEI
Histone deacetylase 3/NCoR1, sequence (O75376 whole entry, further chain): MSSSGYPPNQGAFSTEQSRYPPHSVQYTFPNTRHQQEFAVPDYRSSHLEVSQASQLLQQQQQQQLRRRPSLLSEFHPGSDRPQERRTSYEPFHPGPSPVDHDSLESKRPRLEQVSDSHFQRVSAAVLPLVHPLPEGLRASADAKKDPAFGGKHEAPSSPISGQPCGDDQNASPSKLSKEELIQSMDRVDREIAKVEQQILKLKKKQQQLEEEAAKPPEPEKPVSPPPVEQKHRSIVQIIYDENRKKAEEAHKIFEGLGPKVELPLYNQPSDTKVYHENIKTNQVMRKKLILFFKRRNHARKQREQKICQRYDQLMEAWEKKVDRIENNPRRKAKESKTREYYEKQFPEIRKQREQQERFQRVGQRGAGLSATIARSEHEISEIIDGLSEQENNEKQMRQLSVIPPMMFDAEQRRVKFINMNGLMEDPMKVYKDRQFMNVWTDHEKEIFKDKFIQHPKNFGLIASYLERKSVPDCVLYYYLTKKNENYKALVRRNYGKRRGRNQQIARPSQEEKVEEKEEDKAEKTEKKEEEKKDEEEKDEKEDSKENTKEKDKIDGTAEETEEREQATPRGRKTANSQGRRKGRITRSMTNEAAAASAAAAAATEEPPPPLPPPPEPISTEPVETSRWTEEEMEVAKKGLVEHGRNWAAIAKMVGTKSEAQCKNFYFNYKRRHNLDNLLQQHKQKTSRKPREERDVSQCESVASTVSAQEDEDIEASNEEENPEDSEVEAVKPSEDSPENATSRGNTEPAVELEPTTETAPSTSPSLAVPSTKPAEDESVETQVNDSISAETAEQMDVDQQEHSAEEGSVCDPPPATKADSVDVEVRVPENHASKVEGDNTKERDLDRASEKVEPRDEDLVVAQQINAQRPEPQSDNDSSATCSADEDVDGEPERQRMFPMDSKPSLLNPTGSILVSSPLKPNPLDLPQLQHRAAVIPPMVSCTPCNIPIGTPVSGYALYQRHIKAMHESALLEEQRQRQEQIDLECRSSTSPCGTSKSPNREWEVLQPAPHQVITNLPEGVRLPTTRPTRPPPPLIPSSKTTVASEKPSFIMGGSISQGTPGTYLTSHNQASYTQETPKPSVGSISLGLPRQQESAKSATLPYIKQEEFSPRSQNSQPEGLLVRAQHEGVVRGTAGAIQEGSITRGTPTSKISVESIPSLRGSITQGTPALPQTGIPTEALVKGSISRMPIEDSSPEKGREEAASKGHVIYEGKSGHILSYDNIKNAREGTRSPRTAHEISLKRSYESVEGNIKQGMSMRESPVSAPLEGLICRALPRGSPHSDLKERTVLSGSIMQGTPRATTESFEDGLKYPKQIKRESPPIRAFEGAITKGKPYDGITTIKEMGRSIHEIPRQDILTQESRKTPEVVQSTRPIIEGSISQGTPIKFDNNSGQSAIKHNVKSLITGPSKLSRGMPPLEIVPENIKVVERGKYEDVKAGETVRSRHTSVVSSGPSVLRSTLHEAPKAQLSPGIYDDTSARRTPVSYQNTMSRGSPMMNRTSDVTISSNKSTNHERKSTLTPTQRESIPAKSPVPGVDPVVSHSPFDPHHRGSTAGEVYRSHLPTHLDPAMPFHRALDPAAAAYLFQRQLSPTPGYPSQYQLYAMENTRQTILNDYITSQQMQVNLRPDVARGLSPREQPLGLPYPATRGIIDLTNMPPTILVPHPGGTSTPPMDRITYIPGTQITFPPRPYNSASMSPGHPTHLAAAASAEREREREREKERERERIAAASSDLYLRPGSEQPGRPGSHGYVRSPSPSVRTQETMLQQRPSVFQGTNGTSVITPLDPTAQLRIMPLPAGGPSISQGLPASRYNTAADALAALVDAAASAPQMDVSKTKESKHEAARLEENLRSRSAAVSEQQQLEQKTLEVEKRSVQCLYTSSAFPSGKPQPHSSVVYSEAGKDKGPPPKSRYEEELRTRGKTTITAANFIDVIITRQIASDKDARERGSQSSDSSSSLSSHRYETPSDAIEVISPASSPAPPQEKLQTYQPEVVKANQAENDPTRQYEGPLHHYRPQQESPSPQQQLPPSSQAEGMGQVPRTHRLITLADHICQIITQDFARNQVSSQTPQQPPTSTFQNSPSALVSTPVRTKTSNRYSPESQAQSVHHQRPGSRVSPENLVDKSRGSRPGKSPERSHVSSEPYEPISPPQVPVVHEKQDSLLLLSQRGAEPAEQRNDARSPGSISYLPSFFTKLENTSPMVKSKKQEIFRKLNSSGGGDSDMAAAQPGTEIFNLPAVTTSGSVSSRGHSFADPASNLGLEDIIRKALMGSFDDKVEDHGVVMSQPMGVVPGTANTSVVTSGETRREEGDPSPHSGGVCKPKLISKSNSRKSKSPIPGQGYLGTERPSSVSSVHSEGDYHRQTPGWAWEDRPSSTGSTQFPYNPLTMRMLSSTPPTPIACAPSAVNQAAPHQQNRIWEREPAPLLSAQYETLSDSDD
Histone deacetylase 1, sequence (Q13547 whole entry): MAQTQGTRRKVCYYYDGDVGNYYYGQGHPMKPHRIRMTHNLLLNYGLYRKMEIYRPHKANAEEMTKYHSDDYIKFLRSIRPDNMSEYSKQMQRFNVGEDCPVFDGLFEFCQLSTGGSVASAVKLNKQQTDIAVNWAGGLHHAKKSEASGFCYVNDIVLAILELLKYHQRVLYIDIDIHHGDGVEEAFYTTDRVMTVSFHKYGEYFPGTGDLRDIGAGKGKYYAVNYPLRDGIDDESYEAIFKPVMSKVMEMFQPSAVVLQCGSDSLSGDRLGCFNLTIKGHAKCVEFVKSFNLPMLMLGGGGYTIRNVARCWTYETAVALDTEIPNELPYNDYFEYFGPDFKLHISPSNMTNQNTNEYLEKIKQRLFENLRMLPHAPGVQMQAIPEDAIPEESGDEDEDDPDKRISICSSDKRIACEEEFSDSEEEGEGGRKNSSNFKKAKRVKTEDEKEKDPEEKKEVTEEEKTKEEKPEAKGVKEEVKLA

| Ki [1] [nM] | inhibition [2] [%] | inhibition [3] [%] | inhibition [4] [%] | inhibition [5] [%] | inhibition [6] [%] | Ki [7] [µM] | Ki [8] [µM] | Ki [9] [µM] | Ki [10] [µM] | Ki [11] [µM] | Ki [12] [µM] | Structure (SMILES) |
| --- | --- | --- | --- | --- | --- | --- | --- | --- | --- | --- | --- | --- |
|  | < 50 | < 50 | < 50 | < 50 | < 50 |  |  |  |  |  |  | CC(C)[C@H]1NC(=O)[C@@H](C)[C@H](C/C=C\CCC(=O)O)NC(=O)[C@@H](Cc2ccccc2)NC(=O)[C@@H](C)NC1=O |
| > 5000 |  | < 50 |  |  | < 50 | > 5 | > 5 | 3.2 | > 5 |  |  | CC(C)[C@H]1NC(=O)[C@@H](C)[C@@H](C/C=C\CCC(N)=O)NC(=O)[C@@H](Cc2ccccc2)NC(=O)[C@@H](C)NC1=O [AZUMAMIDE A] |
|  | < 50 | < 50 | < 50 | < 50 | < 50 |  |  |  |  |  |  | CC(C)[C@H]1NC(=O)[C@H](C)[C@@H](C/C=C\CCC(=O)O)NC(=O)[C@@H](Cc2ccccc2)NC(=O)[C@@H](C)NC1=O |
|  |  |  |  |  |  | 0.06 |  | 0.025 | 4.4 | 0.02 | > 5 | CC(C)[C@H]1NC(=O)[C@@H](C)[C@@H](C/C=C\CCC(=O)O)NC(=O)[C@@H](Cc2ccccc2)NC(=O)[C@@H](C)NC1=O [AZUMAMIDE E] |

Second part, the molecule before the results:

| Structure (SMILES) | Ki [1] [nM] | inhibition [2] [%] | inhibition [3] [%] | inhibition [4] [%] | inhibition [5] [%] | inhibition [6] [%] | Ki [7] [µM] | Ki [8] [µM] | Ki [9] [µM] | Ki [10] [µM] | Ki [11] [µM] | Ki [12] [µM] |
| --- | --- | --- | --- | --- | --- | --- | --- | --- | --- | --- | --- | --- |
| C/C=C1\NC(=O)[C@H]2CSSCC/C=C/[C@H](CC(=O)N[C@H](C(C)C)C(=O)N2)OC(=O)[C@H](C(C)C)NC1=O [ROMIDEPSIN] | 0.002 |  |  |  |  |  |  |  |  |  |  |  |
| CC(C)[C@H]1NC(=O)[C@@H](C)[C@@H](C/C=C\CCC(N)=O)NC(=O)[C@@H](Cc2ccc(O)cc2)NC(=O)[C@@H](C)NC1=O [AZUMAMIDE B] | 5000 |  | < 50 | < 50 |  | < 50 | > 5 | 3 | 3 |  |  |  |
| C[C@@H]1C(=O)N[C@H](C)C(=O)N[C@H](C)C(=O)N[C@H](Cc2ccccc2)C(=O)N[C@@H]1C/C=C\CCC(N)=O [AZUMAMIDE D] | > 5000 |  | < 50 | < 50 |  | < 50 | > 5 | > 5 | 3.7 |  |  |  |
| CC(C)[C@H]1NC(=O)[C@@H](C)[C@@H](C/C=C\CCC(=O)O)NC(=O)[C@@H](Cc2ccc(O)cc2)NC(=O)[C@@H](C)NC1=O [AZUMAMIDE C] | 32 |  |  |  |  |  | 0.035 | 0.04 | 0.014 | > 5 | 0.01 | 2 |
